Data taken from ChEMBL document CHEMBL1671619, “Efficacy of pyrvinium pamoate against Cryptosporidium parvum infection in vitro and in a neonatal mouse model” (Antimicrob Agents Chemother, 2008).
Active and inactive are the calls of the source. No cut-off for these calls is given here.

Legend:
HCT-8 [1] = assay: Cytotoxicity against human HCT8 cells assessed as reduction in viable cells at 100 uM by neutral red assay; type: cell-based; conditions: hct-8, 100 µM
HCT-8 [2] = assay: Cytotoxicity against human HCT8 cells assessed as reduction in viable cells at 80 uM by neutral red assay; type: cell-based; conditions: hct-8, 80 µM
Cryptosporidium parvum [3] = assay: Antimicrobial activity against Cryptosporidium parvum infected in human HCT-8 cells after 48 hrs by ELISA; type: functional, organism-based; conditions: HCT-8, 48 h
In short: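 HCT-8 monolayers (5 × 10⁴ cells/well, seeded 24 h before) infected with 5 × 10³ Iowa-isolate oocysts in medium with 0.05% bile salts, 90 min at 37°C, then washed. Drug added in growth medium (0.5% DMSO final for DMSO-dissolved drug), 48 h at 37°C. Formalin-fixed; rat anti-sporozoite serum, HRP anti-rat, TMB, A450. Freeze-thawed oocyst background subtracted; % inhibition vs untreated infected wells; triplicate wells, two experiments.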

HCT-8 [4] = assay: Cytotoxicity against human HCT8 cells assessed as reduction in viable cells by neutral red assay; type: cell-based
Cryptosporidium parvum [5] = assay: Antimicrobial activity against Cryptosporidium parvum infected in SCID mouse assessed as reduction in parasite burden at 200 mg/kg/day, po for 10 days; type: functional, organism-based
Cryptosporidium parvum [6] = assay: Antimicrobial activity against Cryptosporidium parvum infected in human HCT-8 cells; type: functional, organism-based
Cryptosporidium parvum [7] = assay: Antimicrobial activity against Cryptosporidium parvum infected in neonatal ICR swiss mouse assessed as reduction in oocyst shedding at 150 mg/kg/day, po measured on day 6; type: functional; parameters: scale not given: the % may be the effect or the level left
Cryptosporidium parvum [8] = assay: Antimicrobial activity against Cryptosporidium parvum infected in SCID mouse assessed as reduction in parasite burden at 100 mg/kg/day, po for 10 days; type: functional, organism-based
Cryptosporidium parvum [9] = assay: Antimicrobial activity against Cryptosporidium parvum infected in neonatal BALB/C mouse assessed as reduction in number of trophozoites at 5 mg/kg/day, po for 6 days; parameters: scale not given: the % may be the effect or the level left
Cryptosporidium parvum [10] = assay: Antimicrobial activity against Cryptosporidium parvum infected in neonatal BALB/C mouse assessed as reduction in oocyst shedding at 100 mg/kg/day, po for 6 days treated 3 days postinfection; type: functional; parameters: scale not given: the % may be the effect or the level left
In short: (§1)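 3-day-old BALB/c mice were inoculated orally with 10⁵ Iowa-isolate oocysts, and oral daily dosing started 3 days postinfection; water-treated mice served as vehicle controls. Mice were killed on day 9. Distal-colon stool (2–3 μl) was smeared, methanol-fixed and IFA-stained, and oocysts were counted over 21 fields at ×400. % reduction was taken versus vehicle mice; Mann-Whitney tests were used.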

Cryptosporidium parvum [11] = assay: Antimicrobial activity against Cryptosporidium parvum GCH1 infected in MDBK cells after 48 hrs by ELISA; type: functional
Cryptosporidium parvum [12] = assay: Antimicrobial activity against Cryptosporidium parvum infected in neonatal BALB/C mouse assessed as reduction in trophozoites in appendix at 100 mg/kg/day, po for 6 days by hematoxylin and eosin staining; type: functional; parameters: scale not given: the % may be the effect or the level left
In short: (§2)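 Neonatal BALB/c mice were infected orally with 10⁵ oocysts and dosed orally for 6 days from day 3 postinfection, with necropsy on day 9. 1-cm sections of ileum (1–6 cm proximal to appendix), appendix/ileocecal junction and distal colon were formalin-fixed and H&E-stained. Two blinded readers counted trophozoites per 1,000 epithelial cells on duplicate sections. The per-mouse summary score summed all sections; comparison was against water-vehicle controls.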

Cryptosporidium parvum [13] = assay: Antimicrobial activity against Cryptosporidium parvum infected in neonatal BALB/C mouse assessed as reduction in trophozoites in colon at 100 mg/kg/day, po for 6 days by hematoxylin and eosin staining; type: functional; parameters: scale not given: the % may be the effect or the level left; in short: as §2
Cryptosporidium parvum [14] = assay: Antimicrobial activity against Cryptosporidium parvum infected in neonatal ICR swiss mouse assessed as reduction in oocyst shedding at 50 mg/kg/day, po measured on day 6; type: functional; parameters: scale not given: the % may be the effect or the level left
Cryptosporidium parvum [15] = assay: Antimicrobial activity against Cryptosporidium parvum infected in neonatal BALB/C mouse assessed as reduction in oocyst shedding at 100 mg/kg/day, po for 4 days treated 3 days postinfection; type: functional; parameters: scale not given: the % may be the effect or the level left; in short: as §1
Cryptosporidium parvum [16] = assay: Antimicrobial activity against Cryptosporidium parvum infected in human HCT-8 cells assessed as growth inhibition after 48 hrs by ELISA; type: functional
In short: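 HCT-8 cells seeded at 5 × 10⁴/well 24 h before infection, then infected with 5 × 10³ Iowa-isolate oocysts in RPMI/10% FBS/0.05% bile salts for 90 min at 37°C and washed. Drug was added and cells incubated 48 h at 37°C, formalin-fixed, then probed with rat anti-sporozoite serum, HRP anti-rat and TMB, read at A450. Freeze-thawed-oocyst background was subtracted; % inhibition was taken versus untreated infected wells. Triplicate wells, two experiments.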

Cryptosporidium parvum [17] = assay: Antimicrobial activity against Cryptosporidium parvum infected in neonatal BALB/C mouse assessed as reduction in trophozoites in ileum at 100 mg/kg/day, po for 6 days by hematoxylin and eosin staining; type: functional; parameters: scale not given: the % may be the effect or the level left; in short: as §2
HCT-8 [18] = assay: Cytotoxicity against human HCT8 cells assessed as reduction in viable cells after 48 hrs by MTS assay; type: cell-based; conditions: hct-8, 48 h
Cryptosporidium parvum [19] = assay: Antimicrobial activity against Cryptosporidium parvum infected in neonatal BALB/C mouse assessed as reduction in oocyst shedding at 5 mg/kg/day, po for 6 days treated 3 days postinfection; type: functional; parameters: scale not given: the % may be the effect or the level left
In short: (§3)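 3-day-old BALB/c mice infected orally with 10⁵ Iowa-isolate oocysts. Oral dosing from day 3 post-infection, 4 or 6 consecutive days, in water with 5% DMSO or 5–10% ethanol final; vehicle controls matched. Euthanized day 9 post-infection. Distal-colon stool smears (2–3 μl) were methanol-fixed and IFA-stained. Oocysts counted over 21 fields at ×400 along a transect; reduction expressed relative to vehicle controls.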

Cryptosporidium parvum [20] = assay: Antimicrobial activity against Cryptosporidium parvum infected in neonatal BALB/C mouse assessed as reduction in trophozoites in ileum at 5 mg/kg/day, po for 6 days by hematoxylin and eosin staining; type: functional; parameters: scale not given: the % may be the effect or the level left
In short: (§4)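 Infected neonatal BALB/c mice (10⁵ oocysts orally at 3 days old) dosed orally for 6 days from day 3; killed day 9. 1-cm ileal sections (1–6 cm proximal to appendix), appendix/ileocecal junction, and distal colon were formalin-fixed and H&E-stained. Trophozoites per 1,000 epithelial cells scored blind by two readers on duplicate sections. Per-mouse summary score summed across sections; compared with vehicle controls.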

Cryptosporidium parvum [21] = assay: Antimicrobial activity against Cryptosporidium parvum infected in neonatal BALB/C mouse assessed as reduction in trophozoites in appendix at 5 mg/kg/day, po for 6 days by hematoxylin and eosin staining; type: functional; parameters: scale not given: the % may be the effect or the level left; in short: as §4
Cryptosporidium parvum [22] = assay: Antimicrobial activity against Cryptosporidium parvum infected in neonatal BALB/C mouse assessed as reduction in number of trophozoites at 5 mg/kg/day, po for 6 days; type: functional; parameters: scale not given: the % may be the effect or the level left; conditions: in the assay text read “100 mg/kg/day” for “5 mg/kg/day”; in short: as §4
Cryptosporidium parvum [23] = assay: Antimicrobial activity against Cryptosporidium parvum infected in neonatal BALB/C mouse assessed as reduction in oocyst shedding at 5 mg/kg/day, po for 4 days treated 3 days postinfection; type: functional; parameters: scale not given: the % may be the effect or the level left; in short: as §3
Cryptosporidium parvum [24] = assay: Antimicrobial activity against Cryptosporidium parvum infected in neonatal BALB/C mouse assessed as reduction in oocyst shedding at 12.5 mg/kg/day, po for 4 days treated 3 days postinfection; type: functional; parameters: scale not given: the % may be the effect or the level left; in short: as §3
Cryptosporidium parvum [25] = assay: Antimicrobial activity against Cryptosporidium parvum infected in neonatal BALB/C mouse assessed as reduction in trophozoites in colon at 5 mg/kg/day, po for 6 days by hematoxylin and eosin staining; type: functional; parameters: scale not given: the % may be the effect or the level left; in short: as §4
HCT-8 [26] = assay: Cytotoxicity against human HCT8 cells assessed as reduction in viable cells after 48 hrs at 1.6 uM by MTS assay; type: cell-based; conditions: hct-8, 48 h

In the case of `CCN(CC)CCCC(C)Nc1ccnc2cc(Cl)ccc12` (stereo not drawn) [CHLOROQUINE], the Activity (HCT-8 [1]) is reported as 15%, the Activity (HCT-8 [2]) is reported as 12% and the IC50 (Cryptosporidium parvum [3]) is reported as 27 µM. The Activity (HCT-8 [4]) was < 5%.
With `CC(=O)Oc1ccccc1C(=O)Nc1ncc([N+](=O)[O-])s1` [NITAZOXANIDE] the Activity (Cryptosporidium parvum [5]) was “inactive”, the IC50 (Cryptosporidium parvum [6]) was 3.8 µM and the Activity (Cryptosporidium parvum [7]) was <5%. The Activity (Cryptosporidium parvum [8]) was “inactive”.
`NC[C@@H]1O[C@H](O[C@H]2[C@@H](O)[C@H](O[C@@H]3[C@@H](O)[C@H](N)C[C@H](N)[C@H]3O[C@H]3O[C@H](CO)[C@@H](O)[C@H](O)[C@H]3N)O[C@@H]2CO)[C@H](N)[C@@H](O)[C@@H]1O` [PAROMOMYCIN] was tested, and the Activity (Cryptosporidium parvum [9]) was 85%, the Activity (Cryptosporidium parvum [10]) was 96.4% and the Activity (Cryptosporidium parvum [11]) was >80%. The Activity (Cryptosporidium parvum [12]) was 90%, the Activity (Cryptosporidium parvum [13]) was 90% and the Activity (Cryptosporidium parvum [14]) was <2%. The Activity (Cryptosporidium parvum [15]) was 95%, the “inhibition (INH)” value (Cryptosporidium parvum [16]) was 40% and the IC50 (Cryptosporidium parvum [3]) was 711 µM. For the same molecule, the Activity (Cryptosporidium parvum [17]) was 90%.
For `Cc1cc(/C=C/c2ccc3cc(N(C)C)ccc3[n+]2C)c(C)n1-c1ccccc1` [PYRVINIUM], the Activity (HCT-8 [18]) was < 15%, the Activity (Cryptosporidium parvum [19]) was 96.6% and the Activity (Cryptosporidium parvum [20]) was 90%. It also gave an Activity (Cryptosporidium parvum [21]) of 90%, an Activity (Cryptosporidium parvum [22]) of 99% and an IC50 (Cryptosporidium parvum [3]) of 0.354 µM. The Activity (Cryptosporidium parvum [23]) was 92.6%, the Activity (Cryptosporidium parvum [24]) was 89.3% and the Activity (Cryptosporidium parvum [25]) was 90%. It also gave an Activity (HCT-8 [26]) of 40%.
